Source: PubChem BioAssay
Shown is part of a subset that was picked to be rich in hits.
INS promoter act: TRM-6 insulin promoter activation; TRM-6 cells, insulin promoter eGFP reporter, imaging; plate-scaled: unstimulated 0, stimulated control 100; activation, % at 2 µM; 130,000 tested, 0.81% active; AID 1296;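 active = activation at 2 µM above a set limit, confirmed on inspection of the cell images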;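 note: share of cells whose green reporter signal exceeds an intensity cutoff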
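material = TRM-6 human fetal islet cells, insulin promoter–eGFP reporter | input = 1,000 TRM-6 cells seeded per well | benchmarks = stimulated versus unstimulated wells as plate controls | measured by = automated fluorescence imaging of paraformaldehyde-fixed, Hoechst-counterstained cells, green channel | schedule = compound exposure 48 h, 37 °C | reagent = tamoxifen at 0.75 µM added at seeding for reporter induction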
The depositor's hits bear a star; [ ] = another dose, or the depositor's remark.

SMILES | INS promoter act
Cc1nc(SCC(O)CO)c([N+](=O)[O-])[nH]1 (centres undefined) | 293
COc1cccc(C2CC(c3ccc(NS(C)(=O)=O)cc3)=NN2C(=O)c2ccccc2)c1OC (centres undefined) | 0
CC(C)CCN1CCN(Cc2ccc(Sc3nncn3C)o2)CC1CCO (centres undefined) | -7
COc1ccc(N2CCN(C(=O)CCCn3c(=O)[nH]c4cc(Cl)ccc4c3=O)CC2)cc1 | -74
Clc1ccccc1Cn1nnc(-c2cccs2)n1 | 569*
CCC(=O)Nc1nc2nc(C)cc(=O)n2[nH]1 | -4
CC(C)(C)NC(=O)CN(C(=O)Cn1nnc(-c2ccc(Cl)cc2)n1)C1CCN(Cc2ccccc2)CC1 | 7
Cc1ccc(N/C=C(/C#N)c2ccsc2)cc1C | 7
Cc1ccc(C2=CSC3=NS(=O)(=O)CCN23)cc1 | -8
COc1ccc(/C(O)=C/c2nc3ccc(C(=O)NCCc4cccc(C)c4)cc3[nH]c2=O)cc1OC | 107
C=CCn1c(=O)c2ccccc2n2c(SCC(N)=O)nnc12 | 9
CCOc1cc(CNCCO)cc(Br)c1OCc1ccc(Cl)cc1Cl | 8
CC(C)NC(=O)NC(=O)COC(=O)c1cccc(S(=O)(=O)N2CCCCC2)c1 | 0
Cc1ccc(-c2nnn(CC(=O)N(c3cccc(F)c3)C(C(=O)NC3CCCC3)c3ccco3)n2)o1 (centres undefined) | 4
Cc1ccc2c(c1)N(CCC(=O)NCc1cccs1)C(=O)C(C)O2 (centres undefined) | -4
Cc1ccc(Oc2ncnc(N)c2[N+](=O)[O-])cc1C | 312*
CCOC(=O)Cn1nc(C)c(NC(=O)c2ccc([N+](=O)[O-])c(C)c2)c1C | -7
O=C(Cc1ccccc1)N/N=C/c1ccc(-c2ccc([N+](=O)[O-])cc2)o1 | 0
O=C(Oc1ccc2cc(Br)ccc2c1)c1cccnc1 | -3
CC(C)C(NS(=O)(=O)c1cccs1)C(=O)NCc1ccc2c(c1)OCO2 (centres undefined) | 162*
COc1ccc(-c2cc(-c3n[nH]c(=S)n3-c3ccccc3Cl)[nH]n2)cc1 | 0
O=C(c1ccco1)N1CCN(C(c2ccc(F)cc2)c2nnnn2Cc2cccs2)CC1 (centres undefined) | -10
NC(=S)NNC(=O)C12CC3CC(CC(C3)C1)C2 | 8
COc1ccc(CNc2nc3ccccc3n2Cc2ccc(Cl)cc2)cc1OC | 7
Cc1cccc(OCCCC(=O)NC(C)c2ccccc2)c1 (centres undefined) | 85*
SMILES | INS promoter act
Cc1ccccc1CN1CCN(CC2CC3C=CC2C3)CC1 (centres undefined) | 4
CSc1ccccc1NC(=O)c1ccc(CN2CCOCC2)cc1 | 276*
O=C(COc1ccc(Cl)c(Cl)c1)NN1C(=O)C2C(C1=O)C1C=CC2C12CC2 (centres undefined) | 6
C[C@@H](O)C1NC(=O)[C@H](CCCCN)NC(=O)c2cc([N+](=O)[O-])cc(I)c2OCC[C@@H](C(N)=O)NC1=O (some centres undefined) | 9
COc1ccc(-c2cc(C(F)(F)F)nc(-n3ccnc3C)n2)cc1 | 0
CCOC(=O)C1CCN(C(=O)C2CCCCC2)CC1 | 562*
COc1ccc(-c2nc3cc(NC(=O)c4ccc5c(c4)OCO5)ccc3o2)cc1 | -9
CN(C)S(=O)(=O)c1ccc(NC(=O)CN2CCCc3ccccc32)cc1 | 383*
CC(=O)c1cnc2c(-c3ccc(Cl)cc3)cnn2c1C | 585*
CCCCOc1ccc(C2C3CN(C(=O)OCC)CC=C3C(C#N)=C(N)C2(C#N)C#N)cc1OC (centres undefined) | 5
COc1ccccc1/C=N/NC(=O)c1ccc(Br)cc1 | 7
Cc1ccc(C(C(=O)NC2CCCC2)N(Cc2ccco2)C(=O)CCC(=O)Nc2cc(C)on2)cc1 (centres undefined) | 810*
CC(=O)Nc1nc2ccccc2n1CCN1CCOCC1 | 3
CC(=O)N1CCN(C(=S)c2ccc(N(C)C)cc2)CC1 | 7
COc1ccc(CN2CCN(C(=O)C3CCC(CNS(=O)(=O)c4ccccc4)CC3)CC2)c(OC)c1OC (centres undefined) | -9
COc1cc(/C=C(\C#N)c2nc3ccccc3s2)ccc1OCC(=O)Nc1ccccc1 | 162
CCCSc1nc(O)c(C(c2ccc(OC)c(O)c2)c2c(O)nc(SCCC)n(C)c2=O)c(=O)n1C | 10
O=C(CCCN1C(=O)c2ccccc2C1=O)NCCN1C(=O)S/C(=C\c2cccs2)C1=O | 3
COc1ccc(OC)c(/C=N/NC(=O)c2ccc(Cn3cc([N+](=O)[O-])cn3)o2)c1 | -7
CCOC(=O)C(CC)Sc1ncnc2nc[nH]c12 (centres undefined) | -3
COc1ccc(CNc2nc3ccccc3n2CCN2CCOCC2)cc1 | 462*
O=C(COC(=O)CCNS(=O)(=O)c1ccc2c(c1)OCCO2)NC1CCCc2ccccc21 (centres undefined) | 9
O=C(NCc1ccccc1)c1ccc(S(=O)(=O)C(F)F)cc1 | -3
COc1ccc2[nH]c(=O)c(CN(C(C)=O)c3cccc(C)c3)cc2c1 | -91
O=S1(=O)C=C(SCc2ccc(Cl)c(Cl)c2)Nc2ccccc21 | 7
